Measurements taken from PMC4120251 (Journal of Alzheimer's disease : JAD, 2013).
Read-outs that look alike come from different tables or passages of the source.

Key:
IL-6 = IL-6 ELISA in TBS soluble brain homogenate; assay type: in vivo; settings: APP/PS1ΔE9 mice, 50 μg/mouse RO 3 times a week for 6 weeks, p < 0.05
Method in brief: (§1)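 Saline-perfused cortex and hippocampus were homogenized in 15 volumes of ice-cold TBS (pH 7.4) with protease inhibitors. Homogenate was spun at 20,000g for 20 min at 4°C, and the supernatant (TBS-soluble fraction) was assayed with a commercial sandwich ELISA following the kit protocol. Values were normalized to total protein (BCA). Mice were 4-month-old males; controls received an equal volume of saline.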

U251 astrocytes [1] = assay: Cell viability, MTT assay; assay type: cell-based, human; settings: U251 cells, 0 to 10 μg/ml, 24 h, n = 4
Method in brief: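 U251-MG astroglioma cells were grown in DMEM/Ham's F-12 with 10 mM HEPES, 2 mM L-glutamine, penicillin/streptomycin and 10% FBS. Cells were exposed to test compound for 24 h, and viability was read by MTT reduction using a TOX-1 kit.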

[2] = test system: Iba-1 activated microglia; assay: Activated microglia by Iba-1 immunostaining; assay type: in vivo; settings: APP/PS1ΔE9 mice, 50 μg/mouse RO 3 times a week for 6 weeks, n = 8
Method in brief: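 Right hemisphere fixed in buffered formaldehyde after saline perfusion under ketamine/xylazine. Free-floating 30 μm sections were stained with rabbit polyclonal anti-Iba-1 (1:250) and a Vectastain rabbit IgG kit. Four coronal sections per brain were imaged and converted to grayscale. Iba-1-positive area was measured over cortex and hippocampus and expressed as burden (% stained surface of total area). Mice were 4-month-old males.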

TNF-α = TNF-α ELISA in TBS soluble brain homogenate; assay type: in vivo; settings: APP/PS1ΔE9 mice, 50 μg/mouse RO 3 times a week for 6 weeks, p < 0.05
Method in brief: as §1

[3] = assay type: in vivo, mouse; settings: ApoE null mice
[4] = in vivo; cited from earlier work
[5] = Tissue bioavailability: 14C-labeled peptide in brain; assay type: in vivo, mouse; settings: 14C-labeled peptide via tail vein, brain at 6 h
[6] = Plasma total cholesterol in APP/PS1ΔE9 mice; assay type: in vivo, mouse; settings: peptide group before treatment, mean ± SEM, n = 8
Method in brief: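 Plasma total cholesterol was determined colorimetrically with Infinity cholesterol reagent at baseline and after 6 weeks of treatment. Mice were 4-month-old male transgenics.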

U251 astrocytes [7] = assay: Secretion of ApoE, human ApoE ELISA of media; assay type: cell-based; settings: no ox-PAPC or oAβ42, ApoE in media by ELISA, n = 6

In the case of “Ac-LRKLRKRLLRDWLKAFYDKVAEKLKEAF-NH2 [Ac-hE18A-NH2]”, the “IL-6 level in TBS soluble fraction of brain homogenate versus control” value (IL-6) is reported as “decreased significantly”, the “toxicity (cell viability) compared to control” value (U251 astrocytes [1]) is reported as “no toxicity” and the “reduction in the amount of activated microglia (Iba-1 staining)” value [2] is reported as 13%. The “number of Iba-1 immunopositive activated microglia versus saline” value ([2]; p < 0.05) was “significantly reduced”, the “TNF-α level in TBS soluble fraction of brain homogenate versus control” value (TNF-α) was “decreased significantly” and the “change in plasma cholesterol levels compared to baseline” value (“change in plasma cholesterol levels” below) ([3]; retro-orbital (RO), 5 min) was 52 ± 3%. For the same substance, the “change in plasma cholesterol levels” value ([3]; retro-orbital (RO), 5 h) was 17.2 ± 2%, the “change in plasma cholesterol levels” value ([3]; tail vein, 5 min) was 52 ± 4% and the “change in plasma cholesterol levels” value ([3]; tail vein, 5 h) was 14 ± 1%. For the same substance, the “half-life in plasma, rapid phase” value [4] was 1.6 min, the “half-life in plasma, slow phase” value [4] was 96.6 min and the “peptide crossing BBB, fraction of the injected dose” value [5] was 0.13 % of the injected dose. The “plasma cholesterol at baseline” value [6] was 165.3 ± 10.3 mg/dL and the “enhancement of ApoE secretion by peptide by itself” value (U251 astrocytes [7]) was “about 25%”.
